The text below walks through data of ChEMBL document CHEMBL4765233, “From Lead to Drug Candidate: Optimization of 3-(Phenylethynyl)-1H-pyrazolo[3,4-d]pyrimidin-4-amine Derivatives as Agents for the Treatment of Triple Negative Breast Cancer” (J Med Chem, 2016).

As a reminder, the IC50 is the concentration that gives 50% inhibition. One may read the half-life as the time in which the quantity being followed falls by half.

One data set relates to Mus musculus. The data set is described as follows: In vivo inhibition of ERK in SCID mouse xenografted with human MDA-MB-231 cells assessed as reduction in phosphorylation of ERK in tumor tissue at 40 mg/kg, po QD for 21 days by immunohistochemical analysis. In kind it is functional, organism-based. The settings on record: dose 40.0 mg/kg/day, time 21.0 day. In short, it runs like this:
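Tumors taken from xenografted SCID mice dosed orally at 40 mg/kg/q.d. or given control; mice euthanized at set times. Tumors formalin-fixed and paraffin-embedded, stained by immunohistochemistry for phospho-proteins, and imaged by light microscopy.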

The species named for another data set is Danio rerio. In words: Antiangiogenesis activity in EGFP-labelled zebrafish embryo assessed as reduction in formation of dorsal aorta at 1.25 to 5 uM incubated for overnight by fluorescence microscopic analysis. The class given is functional, organism-based. Conditions: dose 1.25-5 µM. In short, it runs like this: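 Transgenic FLK:EGFP zebrafish kept at 28 °C, pH 7.2−7.4, 14 h light/10 h dark. Embryos at 30 hpf incubated overnight with compound at 1.25, 2.5 or 5 μM beside a blank control. Fish anaesthetized, then vessels imaged by fluorescence microscopy.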

The next data set has as its system L929. In words: Cytotoxicity against mouse L929 cells assessed as reduction in cell viability incubated for 72 hrs by MTT assay. The class given is cell-based. The settings on record: L929, 72 h. A digest of the protocol:
(§1)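 MTT viability assay. ATCC cell lines were grown in designated medium with 10% FBS at 37 °C, 5% CO2. Cells seeded at 1500−30000 per well and incubated 24 h, then exposed to compound (0−10 μg/mL) for 72 h. MTT added for 2−4 h. Formazan dissolved in DMSO (adherent) or acidified SDS overnight (suspension), absorbance read at 570 nm. Triplicates; IC50 calculated.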

Data set [1] deals with MDA-MB-231. In words: Induction of apoptosis in human MDA-MB-231 cells assessed as early apoptotic cells at 0.1 uM incubated for 24 hrs by annexin V-FITC and propidium iodide staining based flow cytometry analysis (reference value: 2 %). The class given is functional. (In general: Flow cytometry measures light scatter and fluorescence of single cells or particles in a stream.)

In data set [2] the test system is MDA-MB-231. The data set is described as follows: Increase in cleaved caspase-3 level in human MDA-MB-231 cells incubated for 20 hrs by Western blot analysis. The class given is functional, cell-based. The settings on record: dose 0.01-0.3 µM. In short, it runs like this: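 MDA-MB-231 cells given a concentration series for 20 h at 37 °C. Cells lysed in RIPA with protease cocktail, cleared at 12000 rpm, 4 °C. Protein quantified by Bradford, equal amounts run on SDS-PAGE, transferred to PVDF and immunoblotted.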
On the technique in general: A western blot detects proteins with antibodies after separation by electrophoresis.

Data set [3] can be described thus: Metabolic stability in dog liver microsomes assessed as parent compound remaining at 1 uM measured after 60 mins in presence of NADPH by HPLC-MS/MS analysis. The class given is ADME, Canis lupus familiaris, Microsome. The settings on record: read-out: Stabilty. In short, it runs like this:
(§2)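 Compound at 1 μM incubated with 0.5 mg/mL liver microsomes and 1 mM NADPH. Samples taken at 0, 10, 15, 30, 45 and 60 min and quenched with acetonitrile. After centrifugation, supernatant analysed by HPLC-MS/MS, with percent parent remaining relative to the 0 min area.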
On the technique in general: Liver microsomes are vesicles of endoplasmic reticulum, rich in cytochrome P450 enzymes.

Another data set addresses Activated CDC42 kinase 1 (Homo sapiens, UniProt Q07912). The data set is described as follows: Inhibition of human recombinant ACK1 (1 to 389 residues) using EFPIYDFLPAKKK as substrate incubated for 40 mins in presence of [gamma33P-ATP] by radiometric scintillation counting analysis. In short, it runs like this: (§3)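 Radiometric kinase assay run as an external profiling service, with ATP at the Km of each kinase. IC50 values are means of two independent experiments.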

Data set [4] is described as follows: Half-life in Sprague-Dawley rat at 10 mg/kg, po administered via gavage by LC-MS analysis. Conditions: in vivo. The class given is ADME, organism-based.
Data set [5] is described as follows: Acute toxicity in male Sprague-Dawley rat assessed as increase in body weight at 200 mg/kg, po administered as single dose measured after day 9 and monitored every 3 days. In kind it is organism-based. The settings on record: in vivo, 72 h, time >9 day. In short, it runs like this:
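Sprague-Dawley rats (n = 3) received a single oral dose of 200 mg/kg in sterile water with 25% (v/v) PEG400 plus 5% DMSO. Behaviour and side effects were monitored daily, and average body weight was measured every 3 days.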

Data set [6] is described as follows: Acute toxicity in Sprague-Dawley rat assessed as histopathological changes in liver at 100 mg/kg, po administered as single dose measured after 24 hrs by H and E staining based light microscope analysis. The class given is organism-based. The settings on record: in vivo. In short, it runs like this:
(§4)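 Sprague-Dawley rats received a single oral dose of 100 mg/kg in sterile water with 25% (v/v) PEG400 plus 5% DMSO. Organs were examined by histology and immunohistochemistry for pathological changes. Behaviour and side effects were checked daily.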

The test system of data set [7] is MDA-MB-231. The data set is described as follows: Antimigratory activity against human MDA-MB-231 cells assessed as inhibition of cell migration at 0.3 uM incubated for 20 hrs by wound healing assay. In kind it is functional, cell-based. A digest of the protocol:
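MDA-MB-231 monolayer grown to confluence, scratched with a sterile pipet tip, rinsed with physiological saline, then given DMEM containing vehicle or compound. Wound imaged after 20 h to assess migration.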

In data set [8] the test system is MDA-MB-231. The data set is described as follows: Inhibition of Fra1 expression in human MDA-MB-231 cells at >0.03 uM incubated for 20 hrs by Western blot analysis. Conditions: dose microM >0.03, time 20.0 hrs. The class given is functional, cell-based. A digest of the protocol:
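MDA-MB-231 cells treated with a series of concentrations for 20 h at 37 °C. Cells washed with ice-cold saline and lysed in RIPA buffer with protease cocktail. Lysates cleared at 12000 rpm for 10 min at 4 °C and protein quantified by Bradford. Equal protein separated by SDS-PAGE, transferred to PVDF and probed with antibodies.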

Data set [9] in a line: Metabolic stability in human liver microsomes assessed as parent compound remaining at 1 uM measured after 60 mins in presence of NADPH by HPLC-MS/MS analysis. The class given is ADME, Microsome. Conditions: read-out: Stabilty. A digest of the protocol:
as §2

The test system of data set [10] is MDA-MB-231. The data set is described as follows: Induction of apoptosis in human MDA-MB-231 cells incubated for 24 hrs by annexin V-FITC and propidium iodide staining based flow cytometry analysis. In kind it is functional, cell-based. The settings on record: dose 0.01-0.1 µM. In short, it runs like this: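 MDA-MB-231 cells (2 × 10^5) plated in six-well plates, treated with vehicle or compound at various concentrations for 24 h at 37 °C. Harvested, washed with ice-cold PBS, stained with Annexin V-FITC/PI and analysed by flow cytometry.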

Data set [11] can be described thus: Toxicity in SCID mouse xenografted with MDA-MB-231 cells assessed as animal death at 40 mg/kg, po qd for 15 days. The class given is organism-based. The settings on record: in vivo, dose 40 mg/kg/day, time 15 day, read-out: Activity.
The test system of a further data set is A-375. In words: Antiproliferative activity against human A-375 cells assessed as reduction in cell viability incubated for 72 hrs by MTT assay. In kind it is functional, cell-based. Conditions: A-375, 72 h. A digest of the protocol:
as §1

The nature of data set [12]: Acute toxicity in Sprague-Dawley rat assessed as histopathological changes in heart at 100 mg/kg, po administered as single dose measured after 24 hrs by H and E staining based light microscope analysis. The class given is organism-based. Conditions: in vivo. In short, it runs like this:
as §4

For data set [13], the system named is MDA-MB-231. In words: Induction of apoptosis in human MDA-MB-231 cells assessed as necrotic cells at 0.1 uM incubated for 24 hrs by annexin V-FITC and propidium iodide staining based flow cytometry analysis (reference value: 0.2 %). In kind it is functional.
The test system of data set [14] is MDA-MB-231. In words: Induction of apoptosis in human MDA-MB-231 cells assessed as live cells at 0.03 uM incubated for 24 hrs by annexin V-FITC and propidium iodide staining based flow cytometry analysis (reference value: 96.95 %). In kind it is functional.
A short description of data set [15]: Acute toxicity in Sprague-Dawley rat assessed as histopathological changes in lungs at 100 mg/kg, po administered as single dose measured after 24 hrs by H and E staining based light microscope analysis. In kind it is organism-based. The settings on record: in vivo. A digest of the protocol: as §4
For data set [16], the target named is Ribosomal protein S6 kinase alpha-3 (Homo sapiens, UniProt P51812). The data set is described as follows: Inhibition of human recombinant RSK2 (2 to end residues) using KKKNRTLSVA as substrate incubated for 40 mins in presence of [gamma33P-ATP] by radiometric scintillation counting analysis. In short, it runs like this: as §3

SMILES strings stand for the structures. The source made the active and inactive calls. No cut-off for these calls is given here.

Chain of Activated CDC42 kinase 1 (Q07912 whole entry, the tested form may be a part): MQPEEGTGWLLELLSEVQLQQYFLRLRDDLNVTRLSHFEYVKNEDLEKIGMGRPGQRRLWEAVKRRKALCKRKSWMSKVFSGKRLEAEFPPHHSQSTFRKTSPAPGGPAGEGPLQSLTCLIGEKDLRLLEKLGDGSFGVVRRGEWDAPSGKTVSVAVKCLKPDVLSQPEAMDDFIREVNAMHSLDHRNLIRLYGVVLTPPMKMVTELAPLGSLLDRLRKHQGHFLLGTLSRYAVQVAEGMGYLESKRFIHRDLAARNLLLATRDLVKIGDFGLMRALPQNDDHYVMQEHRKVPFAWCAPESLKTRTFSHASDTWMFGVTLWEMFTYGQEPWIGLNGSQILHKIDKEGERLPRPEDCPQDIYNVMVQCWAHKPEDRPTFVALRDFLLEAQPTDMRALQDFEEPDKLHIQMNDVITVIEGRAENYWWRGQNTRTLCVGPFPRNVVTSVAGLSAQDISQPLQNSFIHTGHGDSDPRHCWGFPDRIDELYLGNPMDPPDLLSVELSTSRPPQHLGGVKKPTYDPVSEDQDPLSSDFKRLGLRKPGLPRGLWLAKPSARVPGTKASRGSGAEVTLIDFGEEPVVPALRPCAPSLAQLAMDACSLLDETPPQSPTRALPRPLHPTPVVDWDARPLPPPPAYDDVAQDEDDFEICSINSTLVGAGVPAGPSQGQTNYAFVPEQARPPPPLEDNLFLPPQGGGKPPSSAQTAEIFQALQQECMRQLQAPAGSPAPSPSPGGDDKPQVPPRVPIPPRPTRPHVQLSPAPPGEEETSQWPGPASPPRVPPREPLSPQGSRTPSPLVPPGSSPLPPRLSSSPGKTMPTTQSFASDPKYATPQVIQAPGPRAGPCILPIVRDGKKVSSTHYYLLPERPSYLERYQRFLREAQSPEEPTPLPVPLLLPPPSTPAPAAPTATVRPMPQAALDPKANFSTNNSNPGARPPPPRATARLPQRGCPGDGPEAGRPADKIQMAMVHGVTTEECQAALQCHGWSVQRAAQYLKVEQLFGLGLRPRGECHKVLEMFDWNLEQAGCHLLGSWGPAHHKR
Chain of Ribosomal protein S6 kinase alpha-3 (P51812 whole entry): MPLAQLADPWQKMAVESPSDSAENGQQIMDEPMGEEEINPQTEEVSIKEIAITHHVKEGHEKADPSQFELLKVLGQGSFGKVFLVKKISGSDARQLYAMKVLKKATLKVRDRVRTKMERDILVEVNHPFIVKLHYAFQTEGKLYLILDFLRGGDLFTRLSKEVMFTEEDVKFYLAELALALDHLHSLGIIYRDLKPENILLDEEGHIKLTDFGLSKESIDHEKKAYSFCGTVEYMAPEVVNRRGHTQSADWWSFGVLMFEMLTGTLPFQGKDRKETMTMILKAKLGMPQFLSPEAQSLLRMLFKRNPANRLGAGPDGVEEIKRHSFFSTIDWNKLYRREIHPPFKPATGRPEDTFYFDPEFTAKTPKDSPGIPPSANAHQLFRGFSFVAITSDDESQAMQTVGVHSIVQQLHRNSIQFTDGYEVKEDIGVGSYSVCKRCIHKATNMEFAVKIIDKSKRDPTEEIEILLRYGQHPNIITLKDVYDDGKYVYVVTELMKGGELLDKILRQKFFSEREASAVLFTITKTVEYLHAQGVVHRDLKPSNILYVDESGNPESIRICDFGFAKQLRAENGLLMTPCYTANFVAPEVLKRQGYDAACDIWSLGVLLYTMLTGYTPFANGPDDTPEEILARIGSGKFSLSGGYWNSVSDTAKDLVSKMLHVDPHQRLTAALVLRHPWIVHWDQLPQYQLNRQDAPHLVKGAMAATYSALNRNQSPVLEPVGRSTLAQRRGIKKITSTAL

In the case of `Cc1ccc(NC(=O)c2ccc(C)c(C(F)(F)F)c2)cc1C#Cc1nn([C@H]2CC[C@H](O)CC2)c2ncnc(N)c12`, the inhibition entry in the data set on Mus musculus and in the data set on MDA-MB-231 [8] was “Active” in each case. Moreover, the outcome in the data set listed under Danio rerio was inactive. The 50% inhibitory concentration (IC50) was > 10000 nM with L929, 175 nM at Activated CDC42 kinase 1, 31 nM in the data set on A-375 and > 10000 nM in data set [16]. Moreover, the Activity in the data set with MDA-MB-231 [1] is 13.48%; with MDA-MB-231 [2], “Dose-dependent effect”; in [5] it was “Non-Toxic”; in data set [6], “Non-Toxic”; in the data set with MDA-MB-231 [10], “Dose-dependent effect”; in [12], “Non-Toxic”. Further, the Activity with MDA-MB-231 [13] was 1.23%; in the data set on MDA-MB-231 [14] it was 78.36%; in data set [15] it was “Non-Toxic”. The remaining at 1 h, 1 µM in data set [3] and in data set [9] was > 90% throughout. This compound gave a half-life in data set [4] of 18.9 h. For the same compound, in the data set with MDA-MB-231 [7], the outcome was Active. Further, the mortality at 360 h in data set [11] worked out at 0%.
